From ChEMBL document CHEMBL1155216, “A direct synthesis of 5,6-dihydroindolo[2,1-a]isoquinolines that exhibit immunosuppressive activity” (Bioorg Med Chem Lett, 2009) come the findings set out here.

In data set [1] the test system is Splenocyte. As to the kind of experiment: Immunosuppressive activity in influenza virus A/PR/8/34-H1N1 infected mouse splenocytes assessed as reduction of IL-10 level at 0.5 mg/ml after 96 hrs by ELISA. Type of data set: functional, cell-based. In short, it runs like this:
(§1)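 Spleen cells from mice taken 7 days after influenza infection; RBCs lysed with ammonium chloride, washed in HBSS, 5 × 10⁶ cells/ml in AIM-V. Restimulated with virus, compounds at 0.5 mg/ml final, triplicate, 37 °C, 5% CO₂. Supernatants collected at 48 h for IL-2 and IFN-γ and at 96 h for IL-10. Sandwich ELISA, TMB readout, four-parameter standard-curve fit.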
In general terms: In an ELISA, binding on a coated surface is turned into a signal by an enzyme label.

The subject of data set [2] is Splenocyte. As to the kind of experiment: Immunosuppressive activity in influenza virus A/PR/8/34-H1N1 infected mouse splenocytes assessed as reduction of IFN-gamma level at 0.5 mg/ml after 48 hrs by ELISA. Type of data set: functional, cell-based. The method in brief:
as §1

Data set [3] deals with Splenocyte. As to the kind of experiment: Immunosuppressive activity in influenza virus A/PR/8/34-H1N1 infected mouse splenocytes assessed as reduction of IL-2 level at 0.5 mg/ml after 48 hrs by ELISA. Type of data set: functional, cell-based. In short, it runs like this:
as §1

Data set [4] in a line: Cytotoxicity against mouse splenocytes assessed as cell viability after 24 hrs by MTS assay. Type of data set: cell-based. The note with it: splenocyte. The method in brief: (§2)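 Spleen cells from non-infected mice, no stimulus added, cultured at 5 × 10⁶ cells/ml in AIM-V medium (1.25 × 10⁵ cells/well) with each compound for the stated time at 37 °C, 5% CO₂, humidified. MTS plus phenazine ethosulfate then added and incubated 3 h more. Absorbance read at 490 nm. Viability compared against vehicle control.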

A short description of data set [5]: Cytotoxicity against mouse splenocytes assessed as cell viability after 48 hrs by MTS assay. Type of data set: cell-based. The settings on record: splenocyte. The method in brief: as §2
On the technique in general: Tetrazolium assays rely on reduction of a dye to a coloured formazan, in cell work by metabolically active cells.

The nature of data set [6]: Cytotoxicity against mouse splenocytes assessed as cell viability after 72 hrs by MTS assay. Type of data set: cell-based. The note with it: splenocyte. In short, it runs like this: as §2

SMILES strings stand for the structures. Active and inactive are the calls of the source. No cut-off for these calls is given here.

As for `COc1cc2cc3n(c2cc1OC)CCc1ccccc1-3`, the outcome in the data set on Splenocyte [1], in the data set on Splenocyte [2] and with Splenocyte [3] was Active. Besides, the Activity entry in data set [4], in data set [5] and in data set [6] was “Toxic” each time.

As to `FC(F)(F)c1ccc2cc3n(c2c1)CCc1ccccc1-3`, the result with Splenocyte [1], in the data set with Splenocyte [2] and with Splenocyte [3] was Active. Besides, the Activity entry in data set [4] is recorded as “Toxic”; in data set [5] it was “Non-toxic”; in data set [6] it was “Non-toxic”.

Regarding `COc1cc2c(cc1OC)-c1cc3cc(OC)c(OC)cc3n1CC2`, the outcome in the data set on Splenocyte [1], in the data set on Splenocyte [2] and in the data set with Splenocyte [3] was Active. Moreover, the Activity result in data set [4], in data set [5] and in data set [6] was “Toxic” throughout.

Take `COc1cc2c(cc1OC)-c1cc3ccccc3n1CC2`: the outcome in the data set with Splenocyte [1], with Splenocyte [2] and with Splenocyte [3] was Active. For the same molecule, the Activity entry in data set [4], in data set [5] and in data set [6] was “Toxic” throughout.

For the molecule `COc1cc2c(cc1OC)-c1cc3cccc(OC)c3n1CC2`, the outcome in the data set on Splenocyte [1], with Splenocyte [2] and with Splenocyte [3] was Active.

Consider `COc1cc2c(cc1OC)-c1cc3ccc(C(F)(F)F)cc3n1CC2`, for which the outcome in the data set on Splenocyte [1], with Splenocyte [2] and in the data set on Splenocyte [3] was Active. For the same molecule, the Activity result in data set [4] is reported as “Toxic”; in data set [5], “Non-toxic”; in data set [6], “Non-toxic”.

Consider `c1ccc2c(c1)CCn1c-2cc2ccccc21`, for which the outcome in the data set on Splenocyte [1], in the data set with Splenocyte [2] and in the data set on Splenocyte [3] was Active.

Take `FC(F)(F)c1ccc2c(c1)cc1n2CCc2ccccc2-1`: the outcome in the data set on Splenocyte [1], in the data set with Splenocyte [2] and in the data set with Splenocyte [3] was Active. In addition, the Activity result in data set [4], in data set [5] and in data set [6] was “Non-toxic” each time.

For the molecule `COc1cc2c(cc1OC)-c1cc3cc(C(F)(F)F)ccc3n1CC2`, the outcome with Splenocyte [1], in the data set with Splenocyte [2] and in the data set with Splenocyte [3] was Active. The Activity result in data set [4], in data set [5] and in data set [6] was “Toxic” throughout.

As for `COc1cccc2cc3n(c12)CCc1ccccc1-3`, the result in the data set on Splenocyte [1], in the data set on Splenocyte [2] and in the data set on Splenocyte [3] was Active. The Activity result in data set [4], in data set [5] and in data set [6] was “Toxic” in each case.
